Results on five compounds are retold here after PMC3270411 (Chemistry & biology, 2012).

The term EC50 denotes the midpoint of the concentration-response curve. For orientation: inhibition means the drop in the measured response relative to a control, in per cent.

Type in all cases: cell-based
One experiment concerns the target T1, PKD2 (Homo sapiens, UniProt Q9BZL6).
T1 sequence (Q9BZL6 1-878): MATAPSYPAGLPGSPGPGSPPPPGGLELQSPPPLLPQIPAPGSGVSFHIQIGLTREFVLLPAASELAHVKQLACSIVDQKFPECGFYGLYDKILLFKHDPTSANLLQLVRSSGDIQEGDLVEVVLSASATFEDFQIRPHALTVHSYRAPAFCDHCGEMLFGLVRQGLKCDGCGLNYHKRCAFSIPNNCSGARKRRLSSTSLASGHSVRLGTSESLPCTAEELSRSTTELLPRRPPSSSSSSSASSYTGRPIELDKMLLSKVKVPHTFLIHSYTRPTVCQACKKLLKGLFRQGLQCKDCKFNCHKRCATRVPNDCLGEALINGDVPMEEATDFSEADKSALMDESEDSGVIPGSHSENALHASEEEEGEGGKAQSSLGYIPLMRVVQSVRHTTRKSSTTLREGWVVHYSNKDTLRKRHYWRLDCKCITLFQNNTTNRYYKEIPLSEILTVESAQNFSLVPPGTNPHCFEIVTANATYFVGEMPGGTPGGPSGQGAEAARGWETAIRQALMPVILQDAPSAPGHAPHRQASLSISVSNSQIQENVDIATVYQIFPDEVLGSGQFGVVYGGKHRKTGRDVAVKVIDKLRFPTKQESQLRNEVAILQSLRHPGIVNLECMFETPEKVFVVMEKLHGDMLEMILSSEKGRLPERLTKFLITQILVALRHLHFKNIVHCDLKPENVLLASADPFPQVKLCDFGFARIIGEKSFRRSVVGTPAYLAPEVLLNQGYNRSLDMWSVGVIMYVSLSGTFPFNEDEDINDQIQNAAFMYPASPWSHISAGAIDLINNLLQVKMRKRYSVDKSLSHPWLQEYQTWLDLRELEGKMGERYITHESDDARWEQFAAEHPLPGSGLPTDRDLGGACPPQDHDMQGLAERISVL
Kind of experiment: KiNativ cellular kinase profiling. The settings on record: for Percent inhibition of kinase labeling by ATP-biotin: A375 cells, 1 μM, 3 hours, PKD2, labeling site Lys1; for inhibition at 1 µM: A-375, read-out: Percent inhibition of kinase labeling by ATP-biotin.

Another experiment addresses BRAF (Homo sapiens, UniProt P15056). Kind of experiment: KiNativ cellular kinase profiling. The settings on record: for Percent inhibition of kinase labeling by ATP-biotin: A375 cells, 1 μM, 3 hours, BRAF, labeling site Lys2; for inhibition at 1 µM: A-375, read-out: Percent inhibition of kinase labeling by ATP-biotin.
A further experiment concerns the target MARK1 (Homo sapiens, UniProt Q9P0L2). Description: KiNativ cellular kinase profiling. The settings on record: for Percent inhibition of kinase labeling by ATP-biotin: A375 cells, 1 μM, 3 hours, MARK1, labeling site Lys2; for inhibition at 1 µM: A-375, read-out: Percent inhibition of kinase labeling by ATP-biotin.
For a further experiment, the system named is JNK1,JNK2,JNK3. Kind of experiment: KiNativ cellular kinase profiling. The settings on record: A375 cells, 1 μM, 3 hours; JNK1,JNK2,JNK3, labeling site Lys2.
The subject of another experiment is MAP2K1,MAP2K2. Description: KiNativ cellular kinase profiling. The note with it: A375 cells, 1 μM, 3 hours; MAP2K1,MAP2K2, labeling site Lys2.
For the next experiment, the system named is ABL,ARG. Kind of experiment: KiNativ cellular kinase profiling. The note with it: A375 cells, 1 μM, 3 hours, labeling site Lys1.
Another experiment addresses T2, IKKa (Homo sapiens, UniProt O15111).
T2 sequence (O15111 1-745): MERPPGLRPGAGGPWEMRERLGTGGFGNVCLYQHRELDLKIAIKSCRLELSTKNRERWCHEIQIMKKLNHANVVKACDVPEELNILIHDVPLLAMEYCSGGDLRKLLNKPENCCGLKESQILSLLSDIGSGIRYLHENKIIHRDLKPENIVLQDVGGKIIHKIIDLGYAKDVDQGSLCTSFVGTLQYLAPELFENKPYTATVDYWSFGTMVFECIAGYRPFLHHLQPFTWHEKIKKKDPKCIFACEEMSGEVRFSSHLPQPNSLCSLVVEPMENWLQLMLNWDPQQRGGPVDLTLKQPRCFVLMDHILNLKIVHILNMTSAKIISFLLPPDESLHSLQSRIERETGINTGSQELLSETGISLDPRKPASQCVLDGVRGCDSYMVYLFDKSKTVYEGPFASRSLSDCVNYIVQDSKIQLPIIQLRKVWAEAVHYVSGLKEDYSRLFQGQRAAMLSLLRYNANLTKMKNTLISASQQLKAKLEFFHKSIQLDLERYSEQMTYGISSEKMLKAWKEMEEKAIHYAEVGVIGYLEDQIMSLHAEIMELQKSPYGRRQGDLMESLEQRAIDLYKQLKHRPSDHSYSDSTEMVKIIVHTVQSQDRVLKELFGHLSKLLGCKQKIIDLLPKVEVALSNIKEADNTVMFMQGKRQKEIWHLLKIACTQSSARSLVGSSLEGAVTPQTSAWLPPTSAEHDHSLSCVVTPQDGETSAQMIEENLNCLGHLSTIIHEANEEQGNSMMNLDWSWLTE
Description: KiNativ cellular kinase profiling. The settings on record: for Percent inhibition of kinase labeling by ATP-biotin: A375 cells, 1 μM, 3 hours, IKKa, labeling site Lys2; for inhibition at 1 µM: A-375, read-out: Percent inhibition of kinase labeling by ATP-biotin.

In experiment [1] the test system is c-Jun phosphorylation (pSer73) in HeLa cells. Description: LanthaScreen TR-FRET c-Jun phosphorylation assay in HeLa cells. The settings on record: read-out: p-c-Jun EC50 (nM) Hela. The procedure, abridged:
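HeLa cells stably expressing GFP-c-Jun(1–79), 10,000/well in Opti-MEM with 0.5% charcoal/dextran-treated FBS, 25 mM Hepes pH 7.3, no phenol red; overnight. Pretreated 90 min with compound, then 30 min with 5 ng/ml TNF-α. Lysed in buffer containing 2 nM terbium anti-c-Jun pSer73 antibody; 60 min equilibration at room temperature. TR-FRET: excitation 340 nm, ratio Em 520/Em 490.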

In a further experiment the target is IRAK1 (Homo sapiens, UniProt P51617). Description: KiNativ cellular kinase profiling. The settings on record: for Percent inhibition of kinase labeling by ATP-biotin: A375 cells, 1 μM, 3 hours, IRAK1, labeling site Lys2; for inhibition at 1 µM: A-375, read-out: Percent inhibition of kinase labeling by ATP-biotin.
IRAK1, sequence (P51617 whole entry, species assumed): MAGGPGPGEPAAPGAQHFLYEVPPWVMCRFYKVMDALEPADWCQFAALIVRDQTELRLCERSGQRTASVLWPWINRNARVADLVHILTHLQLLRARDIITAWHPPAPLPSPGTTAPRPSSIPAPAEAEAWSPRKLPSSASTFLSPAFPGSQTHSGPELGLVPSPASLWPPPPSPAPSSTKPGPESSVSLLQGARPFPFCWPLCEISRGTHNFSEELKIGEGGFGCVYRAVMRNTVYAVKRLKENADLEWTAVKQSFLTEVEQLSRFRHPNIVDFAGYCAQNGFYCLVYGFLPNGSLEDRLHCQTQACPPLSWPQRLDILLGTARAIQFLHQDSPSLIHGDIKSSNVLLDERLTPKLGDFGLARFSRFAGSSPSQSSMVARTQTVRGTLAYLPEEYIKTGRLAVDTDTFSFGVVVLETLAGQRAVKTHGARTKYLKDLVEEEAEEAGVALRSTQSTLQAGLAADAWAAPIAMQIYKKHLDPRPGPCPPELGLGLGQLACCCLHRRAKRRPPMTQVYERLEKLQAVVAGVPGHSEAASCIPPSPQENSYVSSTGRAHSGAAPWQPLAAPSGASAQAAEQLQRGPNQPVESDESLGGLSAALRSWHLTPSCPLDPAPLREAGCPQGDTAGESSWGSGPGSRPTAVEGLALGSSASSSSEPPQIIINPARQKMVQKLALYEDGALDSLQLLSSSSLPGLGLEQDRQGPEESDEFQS
In experiment [2] the test system is c-Jun phosphorylation and Erk, p38, JNK, Akt, Stat, NF-κB and Rsk pathway nodes. Kind of experiment: microscopy-based cellular pathway profiling with phospho-specific antibodies. The settings on record: phospho-specific antibody microscopy.
The next experiment deals with T3, AurA (Homo sapiens, UniProt O14965).
T3 sequence (O14965 1-403): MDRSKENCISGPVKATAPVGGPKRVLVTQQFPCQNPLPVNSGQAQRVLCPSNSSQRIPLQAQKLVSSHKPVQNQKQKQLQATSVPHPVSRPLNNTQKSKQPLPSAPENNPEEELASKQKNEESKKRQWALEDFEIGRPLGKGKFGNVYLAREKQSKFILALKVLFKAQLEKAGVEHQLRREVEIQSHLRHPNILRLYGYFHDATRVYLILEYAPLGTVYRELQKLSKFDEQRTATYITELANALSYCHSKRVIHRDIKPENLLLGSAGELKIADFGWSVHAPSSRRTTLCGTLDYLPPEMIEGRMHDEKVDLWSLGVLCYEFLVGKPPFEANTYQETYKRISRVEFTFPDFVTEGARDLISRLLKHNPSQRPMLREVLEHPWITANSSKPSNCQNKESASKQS
Description: KiNativ cellular kinase profiling. The note with it: for Percent inhibition of kinase labeling by ATP-biotin: A375 cells, 1 μM, 3 hours, AurA, labeling site Lys2; for inhibition at 1 µM: A-375, read-out: Percent inhibition of kinase labeling by ATP-biotin.

The target of a further experiment is PIP5K3 (Homo sapiens, UniProt Q9Y2I7). Description: KiNativ cellular kinase profiling. The note with it: for Percent inhibition of kinase labeling by ATP-biotin: A375 cells, 1 μM, 3 hours, PIP5K3, labeling site ATP; for inhibition at 1 µM: A-375, read-out: Percent inhibition of kinase labeling by ATP-biotin.
PIP5K3, sequence (Q9Y2I7 whole entry): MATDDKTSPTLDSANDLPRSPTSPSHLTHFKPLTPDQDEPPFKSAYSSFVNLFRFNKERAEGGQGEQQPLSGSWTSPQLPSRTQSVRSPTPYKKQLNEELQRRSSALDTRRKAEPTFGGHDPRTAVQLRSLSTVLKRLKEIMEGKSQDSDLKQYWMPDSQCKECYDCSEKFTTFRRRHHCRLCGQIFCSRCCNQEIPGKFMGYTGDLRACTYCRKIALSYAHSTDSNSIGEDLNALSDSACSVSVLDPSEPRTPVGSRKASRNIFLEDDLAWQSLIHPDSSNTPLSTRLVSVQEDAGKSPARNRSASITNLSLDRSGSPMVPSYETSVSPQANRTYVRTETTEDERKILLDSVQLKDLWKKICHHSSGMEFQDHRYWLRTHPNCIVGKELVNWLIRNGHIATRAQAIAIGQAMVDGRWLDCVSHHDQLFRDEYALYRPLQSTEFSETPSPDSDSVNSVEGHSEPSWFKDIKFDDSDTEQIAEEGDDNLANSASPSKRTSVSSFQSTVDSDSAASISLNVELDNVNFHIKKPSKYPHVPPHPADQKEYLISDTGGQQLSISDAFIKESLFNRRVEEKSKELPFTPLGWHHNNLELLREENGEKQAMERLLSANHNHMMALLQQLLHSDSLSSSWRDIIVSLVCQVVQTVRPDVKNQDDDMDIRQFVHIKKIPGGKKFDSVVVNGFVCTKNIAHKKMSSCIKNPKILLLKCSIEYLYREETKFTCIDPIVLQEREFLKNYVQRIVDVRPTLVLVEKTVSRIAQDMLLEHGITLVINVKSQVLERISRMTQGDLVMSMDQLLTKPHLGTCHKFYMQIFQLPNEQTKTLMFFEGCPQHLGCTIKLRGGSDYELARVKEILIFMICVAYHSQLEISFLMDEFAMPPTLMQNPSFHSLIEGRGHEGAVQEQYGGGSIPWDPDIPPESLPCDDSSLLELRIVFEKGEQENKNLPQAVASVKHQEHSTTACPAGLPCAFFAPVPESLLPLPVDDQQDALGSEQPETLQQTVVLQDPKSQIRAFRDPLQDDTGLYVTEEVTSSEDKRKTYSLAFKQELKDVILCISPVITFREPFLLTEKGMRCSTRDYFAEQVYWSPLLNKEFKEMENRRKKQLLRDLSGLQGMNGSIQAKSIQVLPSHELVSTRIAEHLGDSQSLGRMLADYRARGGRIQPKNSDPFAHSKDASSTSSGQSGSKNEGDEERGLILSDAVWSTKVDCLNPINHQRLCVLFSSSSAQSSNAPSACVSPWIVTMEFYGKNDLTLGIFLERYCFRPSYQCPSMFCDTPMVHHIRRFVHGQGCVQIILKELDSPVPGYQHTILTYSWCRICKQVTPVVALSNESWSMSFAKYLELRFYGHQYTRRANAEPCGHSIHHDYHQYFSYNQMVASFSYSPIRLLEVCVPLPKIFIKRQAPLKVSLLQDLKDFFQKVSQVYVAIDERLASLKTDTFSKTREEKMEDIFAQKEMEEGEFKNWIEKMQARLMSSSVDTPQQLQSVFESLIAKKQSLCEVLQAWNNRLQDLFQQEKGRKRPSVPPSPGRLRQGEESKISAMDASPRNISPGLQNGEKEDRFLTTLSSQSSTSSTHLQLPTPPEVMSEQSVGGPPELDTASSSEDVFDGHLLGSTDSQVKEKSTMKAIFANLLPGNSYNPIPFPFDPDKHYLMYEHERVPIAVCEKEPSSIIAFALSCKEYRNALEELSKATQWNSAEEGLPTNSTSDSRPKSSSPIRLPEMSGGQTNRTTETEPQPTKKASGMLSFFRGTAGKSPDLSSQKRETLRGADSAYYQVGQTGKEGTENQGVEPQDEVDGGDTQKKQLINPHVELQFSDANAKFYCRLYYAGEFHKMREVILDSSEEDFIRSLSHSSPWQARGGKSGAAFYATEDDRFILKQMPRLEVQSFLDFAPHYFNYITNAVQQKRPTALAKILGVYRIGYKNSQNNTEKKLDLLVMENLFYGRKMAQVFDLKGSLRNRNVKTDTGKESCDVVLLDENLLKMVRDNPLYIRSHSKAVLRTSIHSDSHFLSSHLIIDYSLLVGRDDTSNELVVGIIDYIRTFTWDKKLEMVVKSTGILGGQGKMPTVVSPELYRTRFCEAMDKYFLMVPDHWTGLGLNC
[3] abbreviates: Hela cells, TNF-α stimulation, TR-FRET.

Like-named read-outs stand apart in the source and are kept apart here.

BRAF, sequence (P15056 whole entry): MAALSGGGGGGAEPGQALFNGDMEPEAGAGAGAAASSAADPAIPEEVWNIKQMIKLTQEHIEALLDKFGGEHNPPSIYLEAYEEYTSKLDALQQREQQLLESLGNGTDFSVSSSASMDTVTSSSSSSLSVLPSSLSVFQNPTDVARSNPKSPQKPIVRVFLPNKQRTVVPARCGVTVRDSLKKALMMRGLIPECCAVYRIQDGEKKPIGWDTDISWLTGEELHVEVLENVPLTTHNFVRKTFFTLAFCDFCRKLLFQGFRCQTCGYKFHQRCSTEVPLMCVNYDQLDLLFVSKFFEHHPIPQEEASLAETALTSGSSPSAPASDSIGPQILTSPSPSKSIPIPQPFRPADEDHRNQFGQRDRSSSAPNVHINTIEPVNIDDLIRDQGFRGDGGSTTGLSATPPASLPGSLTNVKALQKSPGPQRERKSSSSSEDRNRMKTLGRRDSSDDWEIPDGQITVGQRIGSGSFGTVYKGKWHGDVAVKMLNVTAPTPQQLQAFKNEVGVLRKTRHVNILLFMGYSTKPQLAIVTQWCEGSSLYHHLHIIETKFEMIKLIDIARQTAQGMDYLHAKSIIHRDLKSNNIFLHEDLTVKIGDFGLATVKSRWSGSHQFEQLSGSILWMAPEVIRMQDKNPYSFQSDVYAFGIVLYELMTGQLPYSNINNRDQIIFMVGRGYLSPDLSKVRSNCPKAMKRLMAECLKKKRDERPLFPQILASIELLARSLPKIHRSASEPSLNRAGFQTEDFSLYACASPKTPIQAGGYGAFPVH
MARK1, sequence (Q9P0L2 whole entry): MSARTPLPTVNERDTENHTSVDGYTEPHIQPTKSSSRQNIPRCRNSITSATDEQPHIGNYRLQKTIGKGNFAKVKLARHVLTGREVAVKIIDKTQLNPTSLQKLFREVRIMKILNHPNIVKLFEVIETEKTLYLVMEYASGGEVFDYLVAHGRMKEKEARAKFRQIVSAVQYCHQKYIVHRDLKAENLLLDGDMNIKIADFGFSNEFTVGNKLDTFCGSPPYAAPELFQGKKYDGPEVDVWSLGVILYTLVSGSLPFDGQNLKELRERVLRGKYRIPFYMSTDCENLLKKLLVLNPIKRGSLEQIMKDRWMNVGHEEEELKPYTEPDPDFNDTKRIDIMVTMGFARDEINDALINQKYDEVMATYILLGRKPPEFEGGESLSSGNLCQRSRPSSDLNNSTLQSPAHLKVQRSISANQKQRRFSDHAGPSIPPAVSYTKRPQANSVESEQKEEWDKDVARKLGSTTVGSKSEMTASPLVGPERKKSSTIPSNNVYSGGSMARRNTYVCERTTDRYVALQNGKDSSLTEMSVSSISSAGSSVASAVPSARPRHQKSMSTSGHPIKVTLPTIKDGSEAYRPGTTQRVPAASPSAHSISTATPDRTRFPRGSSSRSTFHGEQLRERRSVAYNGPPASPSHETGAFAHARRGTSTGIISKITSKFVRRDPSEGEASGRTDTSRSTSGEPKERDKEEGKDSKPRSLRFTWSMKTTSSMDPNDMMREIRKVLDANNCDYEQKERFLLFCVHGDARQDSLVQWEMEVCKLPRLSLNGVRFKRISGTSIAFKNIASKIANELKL

Turning to `CN(C)C/C=C/C(=O)Nc1cccc(C(=O)Nc2ccc(Nc3nccc(/C(C#N)=C4\Nc5ccccc5S4)n3)cc2)c1` [JNK-IN-12], the “Percent inhibition of kinase labeling by ATP-biotin” value (“Percent inhibition” below) is recorded as −79% at PKD2; 6.2% on BRAF; −43.5% on MARK1; 98.6% with JNK1,JNK2,JNK3; −3.7% with MAP2K1,MAP2K2; 7.9% in the experiment with ABL,ARG. Moreover, the “Percent inhibition” value on IKKa is −79.2%; at IRAK1, −14.9%; at AurA it was −23%; at PIP5K3, −11.4%. In addition, the EC50 in experiment [1] (setting [3]) came out at 605 nM. The “on-/off-pathway activity in cellular pathway profiling” value (“on-/off-pathway activity” below) in [2] is given as “only on-pathway activity”.

Consider `Cc1cc(NC(=O)c2cccc(NC(=O)/C=C/CN(C)C)c2)ccc1Nc1nccc(-c2cccnc2)n1` [JNK-IN-8], for which the inhibition at 1 µM was 4.9% at PKD2; -23.7% on BRAF; 8.9% on MARK1; 4.9% on IKKa; 0.8% on IRAK1; -8% on AurA. In addition, the inhibition at 1 µM at PIP5K3 worked out at 18.7%. For the same compound, the figures for the “Percent inhibition” value in the experiment with JNK1,JNK2,JNK3, in the experiment with MAP2K1,MAP2K2 and in the experiment on ABL,ARG were 98.7%, 3.2% and −2.7%, respectively. Besides, the EC50 in [1] (Homo sapiens, HeLa) was determined as 486 nM. Moreover, the “on-/off-pathway activity” value in [2] is “only on-pathway activity”.

Consider `CCC(=O)Nc1cccc(C(=O)Nc2ccc(Nc3nccc(-c4cccnc4)n3)cc2)c1` [JNK-IN-6], for which the “Percent inhibition” value on PKD2 was 12%; at BRAF it was 8.9%; on MARK1 it was 23.9%; in the experiment on JNK1,JNK2,JNK3, 27.3%; in the experiment with MAP2K1,MAP2K2 it was 24.3%; with ABL,ARG it was −1.4%. Also, the “Percent inhibition” value at IKKa is 27.3%; on IRAK1 it was −4.6%; on AurA, 9.9%; on PIP5K3, 16.8%. Besides, the concentration giving a half-maximal response (EC50) in experiment [1] (setting [3]) came out at 6760 nM.

As to `CN(C)C/C=C/C(=O)Nc1cccc(C(=O)Nc2ccc(Nc3nccc(-c4c(-c5ccccc5)nn5ccccc45)n3)cc2)c1` [JNK-IN-11], the inhibition at 1 µM at PKD2 was 40.9%; on BRAF it was 27.8%; on MARK1, 18.6%; at IKKa, -7.3%; at IRAK1 it was 5.4%; at AurA, 68.2%. Also, the inhibition at 1 µM at PIP5K3 was found to be 99.3%. Further, the “Percent inhibition” value in the experiment on JNK1,JNK2,JNK3 is listed as 99.8%; in the experiment with MAP2K1,MAP2K2, −10.4%; in the experiment with ABL,ARG it was 56.1%. Besides, the half-maximal effective concentration (EC50) in [1] (Homo sapiens, HeLa) was found to be 48 nM. Also, the “on-/off-pathway activity” value in experiment [2] is given as “off-pathway activity”.

For `CN(C)C/C=C/C(=O)Nc1cccc(C(=O)Nc2ccc(Nc3nccc(-c4cccnc4)n3)cc2)c1` [JNK-IN-7], the inhibition at 1 µM was 13.6% at PKD2; 7% at BRAF; 7.9% on MARK1; -9.2% on IKKa; 81% on IRAK1; 20.9% on AurA. Further, the inhibition at 1 µM on PIP5K3 was 91.8%. Also, the figures for the “Percent inhibition” value with JNK1,JNK2,JNK3, with MAP2K1,MAP2K2 and with ABL,ARG were 99.7%, 3.2% and 1.9%, respectively. In [1] (Homo sapiens, HeLa), the half-maximal effective concentration (EC50) was 130 nM. For the same compound, the “on-/off-pathway activity” value in experiment [2] is “only on-pathway activity”.
